# SENP6 inh – inhibitors of human SENP6 protease; inhibition, % at 10 µM; Recombinant SENP6 catalytic domain, aminoluciferin luminescence; AID 2599; 330,000 tested, 1.8% active; Q9GZR1;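 active = inhibition above about 50% at the single tested dose, limit read from the data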
# Target sequence (Q9GZR1 628-1112 limits assumed): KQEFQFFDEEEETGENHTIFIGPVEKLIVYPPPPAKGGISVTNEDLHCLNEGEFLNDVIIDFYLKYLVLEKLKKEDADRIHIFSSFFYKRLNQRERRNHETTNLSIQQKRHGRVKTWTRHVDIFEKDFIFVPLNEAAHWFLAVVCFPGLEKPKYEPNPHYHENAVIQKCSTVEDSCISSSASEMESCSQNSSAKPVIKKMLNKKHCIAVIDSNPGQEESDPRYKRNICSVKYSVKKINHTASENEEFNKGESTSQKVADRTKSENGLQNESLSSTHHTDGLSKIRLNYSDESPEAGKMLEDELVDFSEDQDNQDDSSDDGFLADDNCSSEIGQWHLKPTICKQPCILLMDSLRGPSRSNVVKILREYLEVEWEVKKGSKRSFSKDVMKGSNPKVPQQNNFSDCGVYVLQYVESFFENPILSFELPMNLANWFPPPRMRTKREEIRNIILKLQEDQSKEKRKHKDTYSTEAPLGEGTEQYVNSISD
# SENP7 block – SENP7 protease inhibition. 330,000 tested, 1.5% active. recombinant SENP7, Z-RLRGG-aminoluciferin luminescence, 40 min. inhibition, % at 5 µM. Q9BQF6;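 active = inhibition above about 50% at the single test dose, limit read from the data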
# SENP8 block-1 – SENP8 (human) protease inhibition | Q96LD8 | inhibition, % at 20 µM | 360,000 tested, 0.64% active | recombinant SENP8, Nedd8 substrate fluorescence; in the data active = inhibition mostly above about 40%, no sharp cut-off; inactive = mostly below about 27%
# SENP8 block-2 – SENP8 protease inhibition; inhibition, % at 10 µM; Q96LD8; AID 2540; 330,000 tested, 1.2% active; purified SENP8, Z-RLRGG-aminoluciferin cleavage, luminescence; in the data active = inhibition above about 50%
# SENP1 inh – blocks the human SENP1 SUMO protease catalytic domain | recombinant SENP1 catalytic domain, CyPet-SUMO1-YPet FRET cleavage | inhibition, % at 10 µM | 360,000 tested, 0.21% active | AID 624204;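 active = inhibition at least 30% at 10 µM, raw YFP signal under a set limit, fluorescence ratio 0.5 to 1.5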
#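 Assay system: hSENP1 catalytic domain, recombinant. Amount: SENP1 enzyme, 20 pM final. Schedule: 50 min reaction, RT, dark. Technique: FRET, CFP and YFP emission. Control set: no-enzyme wells low, DMSO-plus-enzyme wells high control.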
# SENP8 confirm – confirmation of human SENP8 protease inhibitors. 6,200 tested, 40% active. shares compounds with SENP7 block. AID 488912. Recombinant SENP8, Z-RLRGG-aminoluciferin luminescence, 60 min. inhibition, % at 12.5 µM;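 active = mean inhibition across replicates above about 50%, limit read from the data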
# SENP6 confirm – human SENP6 inhibition, confirmed; shares compounds with SENP7 block; recombinant SENP6, Z-RLRGG-aminoluciferin luminescence; inhibition, % at 12.5 µM; 6,200 tested, 58% active; AID 488915
# SENP7 confirm – confirmation of human SENP7 protease inhibitors. 6,200 tested, 69% active. AID 488917. inhibition, % at 12.5 µM. shares compounds with SENP7 block. recombinant SENP7, Z-RLRGG-aminoluciferin luminescence, 40 min
# Casp3 select – caspase-3 inhibition (SENP selectivity assay); AID 488918; inhibition, % at 12.5 µM; 6,200 tested, 60% active; purified caspase-3, Z-DEVD-aminoluciferin luminescence, 60 min; shares compounds with SENP7 block;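 active = mean inhibition above about 50%, limit read from the data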
# SENP luc ctr – luminescence interference (SENP counter-screen); shares compounds with SENP7 block; Pre-incubated SENP8/Z-RLRGG-aminoluciferin, luciferase luminescence interference; inhibition, % at 12.5 µM; 6,200 tested, 39% active;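 active = mean inhibition above about 50% when retested at one dose, limit read from the data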
# Numbers stand for hits; – = inactive; · = no result given. An excerpt weighted towards active compounds, which were near 2.5% of everything screened.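 Rule for the calls, unless noted: active = mean inhibition above about 50% in the one-dose retest (limit read from the data); inactive = the rest.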
SMILES,SENP6 inh,SENP7 block,SENP8 block-1,SENP8 block-2,SENP1 inh,SENP8 confirm,SENP6 confirm,SENP7 confirm,Casp3 select,SENP luc ctr
O=C(Nc1ccccc1Cl)C(=O)c1cn(CC(=O)N2CCOCC2)c2ccccc12,–,74.2,–,–,–,–,–,–,–,–
CCOc1ccc(N/C(N)=N/c2nc(CSc3nnc(C)s3)cc(=O)[nH]2)cc1,55,–,–,–,–,–,–,–,–,–
CCn1c(Cc2ccccc2)nnc1SCC(=O)Nc1nccs1,–,82,–,–,–,–,–,–,–,–
CCOC(=O)c1sc(=NC(=O)c2ccc(C)c(C)c2)n(C)c1C,–,–,–,–,–,·,·,·,·,·
O=C(Nc1cccc(-c2ccc(N3CCCCC3)nn2)c1)c1ccco1,76,73,–,54,–,77,74,91,75,72
O=C(COc1ccc(Cl)cc1)N1CCN(C(=O)c2cccc(F)c2)CC1,–,–,–,–,–,·,·,·,·,·
CC1=CN2C(=N)/C(=C/c3ccco3)C(=O)N=C2S1,52,–,–,–,–,–,–,71,74,–
CCOC(=O)c1c(CN(C)C)n(C)c2c(O)c(N=NC(N)=O)c3ccc(Br)cc3c12,68,–,79,–,–,–,–,–,–,–
O=C(NN1C(=O)C2C3c4ccccc4C(c4ccccc43)C2C1=O)c1ccccc1 (stereo not given),–,–,–,–,–,·,·,·,·,·
Cc1ccc2c(c1)sc(=NC(=O)c1cccs1)n2C,92.8,99.6,–,95.4,–,–,75.4,99.4,95.0,–
Cc1cc(=O)n2c3c(c4c(cc13)c(CN(C)C)cc(=O)n4C)OC2,·,·,–,·,–,·,·,·,·,·
O=C(Nc1ccc(S(=O)(=O)O)cc1)c1ccc2c(c1)S(=O)(=O)c1ccccc1C2=O,–,–,–,–,–,·,·,·,·,·
COc1cccc(C(NC(C)=O)c2nc(-c3ccc(F)cc3OC)cs2)c1 (stereo not given),·,·,–,·,–,·,·,·,·,·
CCOC(=O)c1csc(Nc2nc3ccc(F)cc3s2)n1,58,–,–,–,–,–,–,–,–,–
CC(=O)N(Cc1ccco1)c1nc(C(=O)Nc2ccc(Cl)cc2)c(C)s1,–,–,–,–,–,·,·,·,·,·
O=S(=O)(N/N=C/c1cn(Cc2ccccc2)c2ccccc12)c1ccccc1,–,–,–,–,–,·,·,·,·,·
C/C(=N\Nc1nncc2ccccc12)c1ccc(O)cc1,66.8,–,–,–,–,–,–,–,–,–
CCOC(=O)c1sc(=NC(=O)c2ccc(Cl)s2)n(C)c1C,–,53.2,–,–,–,–,–,–,–,–
CCC(C)C(CO)NCCCn1cnc2c(OCc3ccccc3)ncnc21 (stereo not given),·,·,–,·,–,·,·,·,·,·
O=C(NCCc1ccccc1)Nc1ccc2c(c1)OCO2,–,–,–,–,–,·,·,·,·,·
COc1ccc2c(COC(=O)[C@@H]3CCCN3S(=O)(=O)c3ccc(Cl)cc3)cc(=O)oc2c1,–,–,–,–,–,·,·,·,·,·
COC(=O)C1Cc2ccccc2CN1S(=O)(=O)c1ccc(F)cc1 (stereo not given),–,–,–,–,–,·,·,·,·,·
Clc1ccc(-c2cn3nc4c(nc3n2)CCCC4)cc1,55,–,–,–,–,–,62,62,60,–
CCOC1=C2CN(S(=O)(=O)c3ccc(C)cc3)[C@@H](c3cccs3)C[C@H]2[C@H]2C(=O)N(c3ccccc3)C(=O)[C@H]2C1,·,·,–,·,–,·,·,·,·,·
COc1ccc(C(=O)CNc2ccc3ccccc3c2)cc1,–,–,–,–,–,·,·,·,·,·
COc1ccc(C(C)=O)c(Oc2nc(CN3CCOCC3)nc3scc(-c4cccs4)c23)c1,–,–,–,–,–,·,·,·,·,·
N/C(=N\OC(=O)c1ccco1)c1ccccc1,88,81,–,82,–,74,75,95,90,76
Cc1ccc(NC(=O)c2ccc(OCC3CCCO3)cc2)c(C)c1 (stereo not given),–,–,–,–,–,·,·,·,·,·

# Screening results (PubChem)
